Measured values: ChEMBL document CHEMBL3870322, “New telmisartan-derived PPARγ agonists: Impact of the 3D-binding mode on the pharmacological profile” (Eur J Med Chem, 2016)
Calls of active or inactive are those of the source. The rule behind the calls is not given here.

Legend:
[1] = target: T1, Peroxisome proliferator-activated receptor gamma (Homo sapiens, UniProt P37231); assay: Transactivation at Gal4 fused PPARgamma LBD (unknown origin) expressed in African green monkey COS7 cells after 42 hrs by luciferase assay; assay type: cell-based, COS-7
T1 sequence (P37231 whole entry): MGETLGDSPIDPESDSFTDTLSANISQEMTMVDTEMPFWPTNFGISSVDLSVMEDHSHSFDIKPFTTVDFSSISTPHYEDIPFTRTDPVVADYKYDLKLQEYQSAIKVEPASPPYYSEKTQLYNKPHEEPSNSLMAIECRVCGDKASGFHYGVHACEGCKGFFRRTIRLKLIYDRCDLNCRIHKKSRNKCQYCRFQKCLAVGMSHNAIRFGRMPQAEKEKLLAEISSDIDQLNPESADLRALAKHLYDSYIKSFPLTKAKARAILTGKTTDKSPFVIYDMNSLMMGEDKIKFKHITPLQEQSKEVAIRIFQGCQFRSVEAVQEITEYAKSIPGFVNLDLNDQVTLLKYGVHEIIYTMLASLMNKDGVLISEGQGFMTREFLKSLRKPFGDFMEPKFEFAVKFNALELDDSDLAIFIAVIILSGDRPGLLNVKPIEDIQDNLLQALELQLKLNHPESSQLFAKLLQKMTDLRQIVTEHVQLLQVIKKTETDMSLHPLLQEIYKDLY

[2] = target: T2, Peroxisome proliferator-activated receptor gamma (Homo sapiens) (UniProt P37231); assay: Intrinsic activity at Gal4 fused PPARgamma LBD (unknown origin) expressed in African green monkey COS7 cells after 42 hrs by luciferase assay relative to pioglitazone; assay type: cell-based; conditions: COS-7
T2 sequence (whole entry): T1 sequence (P37231 whole entry)
In short: (§1)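 COS-7 cells (10⁴/well, 24 h, 37 °C, 5% CO₂) transfected in serum-free medium with pGal5-TK-Luc, pGal4-hPPARγ-LBD and pRenilla-CMV (Lipofectamine 2000). After 4 h, compound or DMSO added across a concentration series. Dual-luciferase readout at 42 h, firefly normalized to Renilla. Maximal activation expressed as % of pioglitazone. Mean SD of three independent experiments, each run in triplicate.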

[3] = Growth inhibition of African green monkey COS7 cells at 50 uM after 72 hrs by crystal violet staining based assay; assay type: cell-based, COS-7; conditions: chlorocebus aethiops; for growth inhibition (GI): cos-7, 72 h, 50 µM; for inhibition at 72 h, 50 µM: COS7 cells, read-out: GI
In short: (§2)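 Cells seeded in complete DMEM, LNCaP at 5×10⁴/well on poly-D-lysine-coated wells, COS-7 at 3×10⁴/well. After 24 h at 37 °C, compound added at 50 µM final (DMSO vehicle). Exposure 72 h, then PBS wash, fixation in 1% […]/PBS, crystal violet staining of chromatin, absorbance 590 nm. Biomass given as % of vehicle control; mean SD of at least two independent experiments.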

[4] = tested on: 3T3-L1; assay: Induction of triglyceride accumulation in insulin-stimulated mouse 3T3L1 preadipocytes at 10 uM after 9 days by Oil-Red O staining based assay relative to control
[5] = target: T3, Peroxisome proliferator-activated receptor gamma (Mus musculus, UniProt P37238); assay: Full agonist activity at PPARgamma in mouse 3T3L1 preadipocytes assessed as increase in insulin induced adipocyte differentiation by measuring triglyceride accumulation at 1 uM after 9 days by Oil-Red O staining based assay; assay type: cell-based; conditions: 216 h
T3 sequence (P37238 whole entry): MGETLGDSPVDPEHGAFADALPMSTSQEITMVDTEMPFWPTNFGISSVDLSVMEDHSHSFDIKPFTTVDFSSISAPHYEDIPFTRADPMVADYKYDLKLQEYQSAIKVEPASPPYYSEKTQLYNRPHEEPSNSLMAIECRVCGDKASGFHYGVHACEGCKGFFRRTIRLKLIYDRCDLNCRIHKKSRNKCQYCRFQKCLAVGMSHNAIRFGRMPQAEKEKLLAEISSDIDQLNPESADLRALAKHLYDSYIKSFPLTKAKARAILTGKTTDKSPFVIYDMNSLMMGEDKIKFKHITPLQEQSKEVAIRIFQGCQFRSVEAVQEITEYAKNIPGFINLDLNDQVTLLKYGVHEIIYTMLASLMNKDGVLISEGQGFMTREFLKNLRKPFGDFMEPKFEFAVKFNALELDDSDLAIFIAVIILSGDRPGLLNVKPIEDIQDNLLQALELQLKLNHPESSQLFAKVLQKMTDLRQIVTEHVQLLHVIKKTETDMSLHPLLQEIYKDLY
In short: (§3)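 Postconfluent 3T3-L1 cells (DMEM, 10% FCS) differentiated over 9 days: 3 days with insulin (0.17 µM) plus dexamethasone (1 µM), 3 days with insulin (0.17 µM), then 3 days medium alone. Compound present throughout at 1 or 10 µM; DMSO vehicle. Day 9: PBS wash, Oil-Red O staining 1 h, dye extracted with 80% isopropanol, A515 read, expressed as ratio to vehicle; mean SD, three independent experiments.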

[6] = tested on: LNCaP; assay: (§4) Growth inhibition of human LNCAP cells expressing PPARgamma at 50 uM after 72 hrs by crystal violet staining based assay; assay type: functional; in short: as §2
[7] = target: T3, Peroxisome proliferator-activated receptor gamma; assay: Full agonist activity at PPARgamma in mouse 3T3L1 preadipocytes assessed as increase in insulin induced adipocyte differentiation by measuring triglyceride accumulation at 10 uM after 9 days by Oil-Red O staining based assay relative to control; assay type: cell-based; conditions: 216 h; in short: as §3
[8] = as §4; assay type: functional; conditions: read-out: GI; in short: as §2
[9] = target: T3, Peroxisome proliferator-activated receptor gamma; assay: Full agonist activity at PPARgamma in mouse 3T3L1 preadipocytes assessed as increase in insulin induced adipocyte differentiation by measuring triglyceride accumulation at 1 to 10 uM after 9 days by Oil-Red O staining based assay relative to control; assay type: cell-based; conditions: 216 h
[10] = target: T2, Peroxisome proliferator-activated receptor gamma (Homo sapiens); assay: Intrinsic activity at Gal4 fused PPARgamma LBD (unknown origin) expressed in African green monkey COS7 cells at 20 uM after 42 hrs by luciferase assay relative to pioglitazone; assay type: cell-based; conditions: COS-7; in short: as §1

SMILES	EC50 [1] [µM]	%max [2] [%]	growth inhibition (GI) [3]	fold change (FC) [4]	Activity [5]	growth inhibition (GI) [6]	fold change (FC) [7]	inhibition of growth at 50 µM [8] [%]	inhibition at 72 h, 50 µM [3] [%]	Activity [9]	%max [10] [%]
CCCc1nc2ccccc2n1Cc1ccc(-c2cccc(C(=O)O)c2)cc1	6.24	44.7	Non-Toxic	2.5							
CCCCCCCc1nc2ccccc2n1Cc1ccc(-c2ccccc2C(N)=O)cc1	0.84	32.8	Toxic		Active	Active					
CCCc1nc2c(C)cc(-c3nc4ccccc4n3C)cc2n1Cc1ccc(-c2ccccc2C(=O)O)cc1 [TELMISARTAN]	4.71	50.9	Non-Toxic				2				
CCCc1cc2ccccc2n1Cc1ccc(-c2ccccc2C#N)cc1	8.03	21.7						27.4 to 54.1	36.8		
CCc1ccc(CCOc2ccc(CC3SC(=O)NC3=O)cc2)nc1 (stereo not given) [PIOGLITAZONE]			Non-Toxic					55.8			
CCCCCCc1nc2ccccc2n1Cc1ccc(-c2ccccc2C(N)=O)cc1	3.06	37.8			Active			78.5	92.8		
CCCc1nc2ccccc2n1Cc1ccc(-c2ccc(C(=O)O)cc2)cc1	1.88	84.1	Non-Toxic	1.2							
CCCCCCCc1nc2ccccc2n1Cc1ccc(-c2ccccc2C(=O)O)cc1	0.17	82.5	Non-Toxic							Active	
CCCC1Sc2ccccc2N1Cc1ccc(-c2ccccc2C(=O)O)cc1 (stereo not given)	1.05	57.4	Non-Toxic				> 3				
CCCC1Sc2ccccc2N1Cc1ccc(-c2ccccc2C(N)=O)cc1 (stereo not given)								79	69.2		33.1
CCCCCc1nc2ccccc2n1Cc1ccc(-c2ccccc2C(=O)O)cc1	0.4	55.4	Non-Toxic							Active	
CCCc1nc2ccccc2n1Cc1ccc(-c2ccccc2C(=O)O)cc1	4.17 to 4.19	49.6	Non-Toxic	3.2							
CCCc1nc2ccccc2n1Cc1ccc(-c2ccccc2C#N)cc1	5.01	51.3						61.9	61.9		
CCCCCc1nc2ccccc2n1Cc1ccc(-c2ccccc2C(N)=O)cc1	3.9	16.2	Toxic		Active	Active					
CCCc1cc2ccccc2n1Cc1ccc(-c2ccccc2C(=O)O)cc1	1.86	40					> 3	27.4 to 54.1			
CCCCCCc1nc2ccccc2n1Cc1ccc(-c2ccccc2C(=O)O)cc1	0.21	75	Non-Toxic							Active	
CCCc1cc2ccccc2n1Cc1ccc(-c2ccccc2C(N)=O)cc1		11						27.4 to 54.1			
CCCc1nc2ccccc2n1Cc1ccc(-c2ccccc2C(N)=O)cc1	3.15	21.1						33	33		
